The sample as a whole holds a higher share of hits than the screen did.
INS promoter act = activators of insulin promoter-driven GFP, primary screen, imaging, TRM-6 cells (human fetal islet line), eGFP reporter, cell count; AID 1296, 2008; plate-scaled: unstimulated 0, stimulated control 100; 0.81% of 130,000 active; activation, % at 2 µM;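 active = activation at 2 µM above a set limit, confirmed on inspection of the cell images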;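 note: share of cells whose green reporter signal exceeds an intensity cutoff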
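Test system: TRM-6 insulin promoter–eGFP reporter cells / Quantity: 1,000 cells per well / Reagent: tamoxifen inducer, 0.75 µM, in seeding medium / Compound dosing: 2 µM final, single concentration / Schedule: overnight tamoxifen, then two-day compound incubation at 37 °C / Measured by: automated fluorescence imaging of paraformaldehyde-fixed, Hoechst-counterstained cells, green channel / Read-out: percent activation from GFP-positive cell fraction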
* marks the source's active call; other numbers are inactive results; [ ] = dose if it differs, or a comment.

SMILES	INS promoter act
O=C(NC1CCCCC1)c1cc([N+](=O)[O-])ccc1N1CCCCC1	8
COc1ccccc1N1CCN(C(CNC(=O)c2ccc3c(c2)OCO3)c2cccnc2)CC1 (configuration not stated)	0
Cn1nc(C(=O)Nc2nc3ccc(S(C)(=O)=O)cc3s2)ccc1=O	-8
C[N+]1(CC(=O)Nc2ccc(F)cc2)CCN(C(=O)c2ccco2)CC1	-3
Cc1cccc(NC(=S)N(CCN(C)C)C(C)c2ccccn2)c1 (configuration not stated)	-6
Cc1cc(C)n2nc(-c3ccc(F)cc3)nc2n1	0
CN(C)c1ccc(/C=C/C=C2/SC(=S)N(c3ccccc3)C2=O)cc1	296*
CC(C)OCCCNC(=O)c1ccccc1Oc1ccccc1	346
COc1cccc(CNC(=O)CSc2ccc(-c3ccncc3)nn2)c1	0
CCC(C)(C)NC(=O)C(c1ccccc1)N(Cc1cccs1)C(=O)Cn1nnc2ccccc21 (configuration not stated)	-5
O=C(NCc1ccccc1C(F)(F)F)C12CN(Cc3ccccc3)CC1C(c1ccc([N+](=O)[O-])cc1)=NO2 (configuration not stated)	-5
O=S(=O)(c1cc(F)cc(F)c1)N1CCN(c2ncccn2)CC1	-7
COc1ccc(CNC(=O)CSc2ncnc3ccccc23)cc1OC	-9
COc1cc2[nH]ccc(=O)c2cc1OC	0
O=C1C(=O)N(CCc2c[nH]c3ccccc23)C(c2cccnc2)/C1=C(/O)c1ccccc1 (configuration not stated)	0
O=C1C(=Cc2cccs2)C(=O)c2ccccc21	-7
N#C/C(=C\c1ccc(N2CCOCC2)o1)c1nc2ccccc2[nH]1	142*
O=C1CN(C(=O)c2cc3ccccc3o2)c2ccccc2N1	3
O=C(NC(=S)NCc1ccccc1)c1cccnc1	-7
COc1ccc(N2CCN(C(CNS(=O)(=O)c3cc(F)ccc3F)c3cccnc3)CC2)cc1 (configuration not stated)	-6
COc1ccc(N(CC(=O)Nc2ccccc2SC)S(C)(=O)=O)cc1OC	614*
CCOC(=O)C1=C(c2ccccc2)Nc2c(c(=O)n(C)c(=O)n2C)C1c1ccc(O)c(OC)c1 (configuration not stated)	7
Cc1nn(C)c(C(=O)NCc2ccc(Cl)cc2)c1Cl	-10
Cc1sc2nc(CSCC(=O)N(CCC#N)c3ccccc3)[nH]c(=O)c2c1C	107
COc1cc(C(=O)NCC(c2ccccc2)N(C)C)ccc1OCC(=O)N1CCOCC1 (configuration not stated)	-9
SMILES	INS promoter act
O=C(O)c1ccc(N2C(=O)CC(SC(=NCc3ccc4c(c3)OCO4)Nc3ccc(F)cc3)C2=O)cc1 (configuration not stated)	143
O=C1N/C(=N\c2ccccn2)SC1Cc1ccc(Cl)cc1 (configuration not stated)	450*
CC1=CC(C)(C)N(C(=O)CSc2ncn[nH]2)c2ccc(C)cc21	9
CCC1Oc2ccc(C)cc2N(CC(=O)N(Cc2ccc(C)o2)C2CCCC2)C1=O (configuration not stated)	256
Cc1nonc1NC(=O)CSc1nc2c(C)cccc2cc1C#N	809*
O=C(N/C(=C/c1cccs1)C(=O)N1CCCCCC1)c1ccccc1	252
Cc1ccc(/C=C/C(=O)O)cc1S(=O)(=O)N(CCO)CCO	-7
Cc1c2ccccc2nc2c(F)c(NCCO)c(F)c(F)c12	112
CCOC(=O)/C(=C/C=C1\Sc2cc(OCC)c(OCC)cc2N1CC)C(C)=O	669*[fluoresces]
COc1ccccc1N1CCN(S(=O)(=O)c2ccc3c4c(cccc24)C(=O)N3C)CC1	7
Cc1cc(OCC(=O)N2CCOCC2)cc2oc(=O)c3ccccc3c12	424*
O=C(NC1CCCc2ccccc21)C1CCN(c2nnc(-n3cccc3)s2)CC1 (configuration not stated)	186*
CCn1c(CSCc2ccc(F)cc2)nnc1SCC(=O)N1CCN(c2ccccc2)CC1	95*
O=C(CSc1n[nH]c(-c2ccccc2)n1)Nc1ncc(Br)cc1Br	0
COc1ccc(C2=NOC(CNC(N)=S)C2)cc1 (configuration not stated)	0
CCOC(=O)c1cnn2c(C(F)(F)F)cc(-c3cn(C)nc3C)nc12	-14
Cc1ccc(-c2nn(-c3ccccc3)cc2CN(Cc2ccccc2)C(=O)c2ccco2)o1	3
O=C(Nc1ccncc1)c1cccs1	-10
Cc1nnsc1SCC(=O)O	-7
COc1cc2c(cc1OC)C(C)N(C(=O)c1ccc(Br)o1)CC2 (configuration not stated)	-6
CC(=O)N(C)C(c1ccc(N(C)C)cc1)c1nnnn1-c1c(C)cccc1C (configuration not stated)	-9
CN(C)CCCNC(=O)C(=O)NCC1CCCO1 (configuration not stated)	294*
COc1cc(S(=O)(=O)N2CCOCC2)cc(C(=O)c2nccn2C)c1OC	9
COc1ccc(NC(=O)CN2c3cccc4cccc(c34)S2(=O)=O)cc1	8
C/C=C/c1ccc(OCCCCNCc2ccco2)c(OC)c1	-7
Cc1cccc(-n2c(C)cc(C=C3C(=O)c4ccccc4C3=O)c2C)c1	7
